Tests used:
[1] = Partition coefficient (logD7.4); settings: octanol/water
Renin [2] = target: T1, Renin (Homo sapiens, UniProt P00797); assay: Inhibitory activity against monkey plasma renin.; assay type: cell-free, Cercopithecidae; settings: target entry is the homologue from another species
T1 sequence (P00797 whole entry): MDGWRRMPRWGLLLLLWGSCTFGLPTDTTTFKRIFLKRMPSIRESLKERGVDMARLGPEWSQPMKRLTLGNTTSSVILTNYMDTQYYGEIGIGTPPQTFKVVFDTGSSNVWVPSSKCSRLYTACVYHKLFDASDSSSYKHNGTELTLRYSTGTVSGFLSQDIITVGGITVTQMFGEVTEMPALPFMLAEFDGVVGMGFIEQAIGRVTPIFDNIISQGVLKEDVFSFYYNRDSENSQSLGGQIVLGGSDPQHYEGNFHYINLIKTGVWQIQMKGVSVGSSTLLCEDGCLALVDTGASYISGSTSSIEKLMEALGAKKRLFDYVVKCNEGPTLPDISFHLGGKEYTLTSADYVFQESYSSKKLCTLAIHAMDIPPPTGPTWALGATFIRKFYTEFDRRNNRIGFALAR
Procedure, shortened: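 Plasma from salt-depleted, furosemide-treated monkeys (native renin and angiotensinogen) incubated with maleate buffer (pH 6.0), PMSF and inhibitor in DMSO for 60 min at 37 °C. Plasma renin activity was 3–8 ng AI/mL per h. Percent inhibition was taken vs DMSO vehicle tubes, and IC50 from six concentrations by nonlinear regression.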

Renin [3] = target: T1, Renin; assay: Inhibitory activity against human plasma renin; assay type: cell-free
Cathepsin D = target: T2, Cathepsin D (Bos taurus, UniProt P80209); assay: Inhibitory activity against bovine cathepsin D was determined
T2 sequence (P80209 whole entry): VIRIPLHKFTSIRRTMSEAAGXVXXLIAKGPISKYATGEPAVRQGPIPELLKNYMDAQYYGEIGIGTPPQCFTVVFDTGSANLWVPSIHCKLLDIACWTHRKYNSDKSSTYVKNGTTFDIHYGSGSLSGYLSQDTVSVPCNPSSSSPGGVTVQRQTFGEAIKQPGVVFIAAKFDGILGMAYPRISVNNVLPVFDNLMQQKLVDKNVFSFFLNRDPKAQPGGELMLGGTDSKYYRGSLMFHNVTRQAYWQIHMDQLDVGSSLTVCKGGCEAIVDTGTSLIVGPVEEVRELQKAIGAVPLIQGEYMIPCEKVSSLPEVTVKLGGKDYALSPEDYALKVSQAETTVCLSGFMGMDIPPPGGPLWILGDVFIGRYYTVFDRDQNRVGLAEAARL
Procedure, shortened: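 Bovine cathepsin D activity assayed in duplicate as hydrolysis of bovine hemoglobin (2× crystallized) at pH 3.2, 37 °C. Net absorbance at 280 nm read in acid-precipitated supernatants of inhibited vs uninhibited controls. IC50 from six inhibitor concentrations by nonlinear regression.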

logD ([1]; pH 7.4, logD)	IC50 (Renin [2]) [µM]	IC50 (Renin [3]) [µM]	Compound	logD ([1]; pH 7.4)	IC50 (Cathepsin D) [µM]
5.63	0.044	0.029	CCC(C)CNC(=O)C[C@H](O)C(CC(C)C)NC(=O)C(CCCCNC(=O)NC)NC(=O)C(Cc1cccc2ccccc12)Cc1cccc2ccccc12 (stereo partly specified)	–	–
6.6	0.138	0.058	CCC(C)CNC(=O)C[C@H](O)C(CC(C)C)NC(=O)C(CCCCNC(=S)Nc1ccccc1)NC(=O)C(Cc1cccc2ccccc12)Cc1cccc2ccccc12 (stereo partly specified)	–	–
3.13	0.7	–	CC(C)(C)OC(=O)NCC#CCC(NC(=O)C(Cc1ccccc1)NS(=O)(=O)N1CCOCC1)C(=O)NC(CC1CCCCC1)[C@@H](O)CC(=O)N1CCOC(CCN)C1 (stereo in doubt; 61b)	–	–
–	0.011	–	CC(C)(C)OC(=O)NCC#CCC(NC(=O)C(Cc1ccccc1)NS(=O)(=O)N1CCOCC1)C(=O)NC(CC1CCCCC1)[C@@H](O)CC(=O)N1CCOC(CCN)C1 (stereo in doubt; 61a)	3.96	–
2.12	0.0005	–	CC(=O)NCC#CCC(NC(=O)C(Cc1ccccc1)NS(=O)(=O)N1CCOCC1)C(=O)NC(CC1CCCCC1)[C@@H](O)CC(=O)N1CCOC(CCN)C1 (stereo partly specified)	–	–
7.21	0.144	0.087	CCC(C)CNC(=O)C[C@H](O)C(CC(C)C)NC(=O)C(CCCCn1cccc1)NC(=O)C(Cc1cccc2ccccc12)Cc1cccc2ccccc12 (stereo partly specified)	–	–
–	0.041	0.029	CCC(C)CNC(=O)C[C@H](O)C(CC(C)C)NC(=O)C(CC#CCNC(C)=O)NC(=O)C(Cc1cccc2ccccc12)Cc1cccc2ccccc12 (stereo in doubt; 55b)	5.06	–
7.37	0.248	0.15	CCC(C)CNC(=O)C[C@H](O)C(CC(C)C)NC(=O)C(CC#CCNC(=O)OCc1ccccc1)NC(=O)C(Cc1cccc2ccccc12)Cc1cccc2ccccc12 (stereo partly specified)	–	–
1.68	0.35	–	CS/C(=N\CCCCC(NC(=O)C(CC(=O)N1CCOCC1)Cc1cccc2ccccc12)C(=O)NC(CC(C)C)[C@@H](O)CC(=O)N1CCOC(CCN)C1)NC#N (stereo partly specified)	–	–
2.32	0.0033	–	CC(C)CC(NC(=O)C(CCCCNC(=O)OCc1ccccc1)NC(=O)C(Cc1ccccc1)NS(=O)(=O)N1CCOCC1)C(=O)C(F)(F)C(=O)N1CCOC(CCN)C1 (stereo unspecified)	–	–
2.25	0.005	0.0054	NCCC1CN(C(=O)C[C@H](O)C(CC2CCCCC2)NC(=O)C(Cc2c[nH]cn2)NC(=O)C(Cc2ccccc2)NS(=O)(=O)N2CCOCC2)CCO1 (stereo partly specified)	–	–
5.31	0.089	0.05	CCC(C)CNC(=O)C[C@H](O)C(CC(C)C)NC(=O)C(CCCCNC(N)=O)NC(=O)C(Cc1cccc2ccccc12)Cc1cccc2ccccc12 (stereo partly specified)	–	–
5.5	0.35	–	CNC(=S)NCCCCC(NC(=O)C(Cc1cccc2ccccc12)Cc1cccc2ccccc12)C(=O)NC(CC(C)C)[C@@H](O)C(F)(F)C(=O)N1CCOC(CCN)C1 (stereo partly specified)	–	–
1.68	0.036	0.02	C/N=C(\S)NCCCCC(NC(=O)C(CC(=O)N1CCOCC1)Cc1cccc2ccccc12)C(=O)NC(CC1CCCCC1)[C@@H](O)CC(=O)N1CCOC(CCN)C1 (stereo partly specified)	–	–
5.46	0.048	–	CNC(=S)NCC#CCC(NC(=O)C(Cc1cccc2ccccc12)Cc1cccc2ccccc12)C(=O)NC(CC1CCCCC1)[C@@H](O)CC(=O)N1CCOC(CCN)C1 (stereo partly specified)	–	–
–	0.085	0.061	CCC(C)CNC(=O)C[C@H](O)C(CC(C)C)NC(=O)C(Cc1cnc[nH]1)NC(=O)C(Cc1cccc2ccccc12)Cc1cccc2ccccc12 (stereo partly specified)	–	–
5.7	2.49	9.35	CCC(C)CNC(=O)C[C@H](O)C(CC(C)C)NC(=O)C(CCNC(=S)NC)NC(=O)C(Cc1cccc2ccccc12)Cc1cccc2ccccc12 (stereo partly specified)	–	–

logD ([1]; pH 7.4, logD)	IC50 (Renin [2]) [µM]	IC50 (Renin [3]) [µM]	Compound	logD ([1]; pH 7.4)	IC50 (Cathepsin D) [µM]
2.93	0.0023	–	C/N=C(\S)NCCCCC(NC(=O)C(Cc1ccccc1)NS(=O)(=O)N1CCOCC1)C(=O)NC(CC1CCCCC1)[C@H](O)C(F)(F)C(=O)N1CCOC(CCN)C1 (stereo partly specified)	–	–
5.25	3.49	2.58	CCC(C)CNC(=O)C[C@H](O)C(CC(C)C)NC(=O)C(CCCCN)NC(=O)C(Cc1cccc2ccccc12)Cc1cccc2ccccc12 (stereo partly specified)	–	–
5.56	0.1	–	CCC(C)CNC(=O)C[C@H](O)C(CC(C)C)NC(=O)C(C/C=C\CNC(C)=O)NC(=O)C(Cc1cccc2ccccc12)Cc1cccc2ccccc12 (stereo partly specified)	–	–
7.69	8	2.9	CC(C)CC(NC(=O)C[C@H](O)C(CC(C)C)NC(=O)C(CCCCNC(=O)OCc1ccccc1)NC(=O)C(Cc1cccc2ccccc12)Cc1cccc2ccccc12)C(=O)NCc1ccccc1 (stereo partly specified)	–	–
4.4	4.15	> 10	CCC(C)CNC(=O)C[C@H](O)C(CC(C)C)NC(=O)C(CCNC(C)=O)NC(=O)C(Cc1cccc2ccccc12)Cc1cccc2ccccc12 (stereo partly specified)	–	–
7.09	0.39	0.54	CCC(C)CNC(=O)C[C@H](O)C(CC(C)C)NC(=O)C(CCCn1cccc1)NC(=O)C(Cc1cccc2ccccc12)Cc1cccc2ccccc12 (stereo partly specified)	–	–
4.83	10.6	–	CNC(=S)NCCCCC(NC(=O)C(Cc1cccc2ccccc12)Cc1cccc2ccccc12)C(=O)NC(CC(C)C)[C@@H](O)CC(=O)N(C)OC (stereo partly specified)	–	–
5.44	0.0087	–	NCCC1CN(C(=O)C[C@H](O)C(CC2CCCCC2)NC(=O)C(CC#CCNC=O)NC(=O)C(Cc2cccc3ccccc23)Cc2cccc3ccccc23)CCO1 (stereo partly specified)	–	–
2.9	0.0033	–	C/N=C(\S)NCC#CCC(NC(=O)C(Cc1ccccc1)NS(=O)(=O)N1CCOCC1)C(=O)NC(CC1CCCCC1)[C@@H](O)CC(=O)N1CCOC(CCN)C1 (stereo partly specified)	–	–
2.64	0.027	–	CNC(=S)NCCCCC(NC(=O)C(Cc1ccccc1)S(=O)(=O)C(C)(C)C)C(=O)NC(CC1CCCCC1)[C@@H](O)CC(=O)N1CCOC(CCN)C1 (stereo partly specified)	–	–
4.67	0.09	–	CS/C(=N\CCCCC(NC(=O)C(Cc1cccc2ccccc12)Cc1cccc2ccccc12)C(=O)NC(CC(C)C)[C@@H](O)CC(=O)N1CCOC(CCN)C1)NC#N (stereo partly specified)	–	–
5.41	0.039	0.04	CCC(C)CNC(=O)C[C@H](O)C(CC(C)C)NC(=O)C(CCCCCNC(=S)NC)NC(=O)C(Cc1cccc2ccccc12)Cc1cccc2ccccc12 (stereo partly specified)	–	–
6.63	0.047	–	CCC(C)CNC(=O)C[C@H](O)C(CC1CCCCC1)NC(=O)C(CCCC/N=C(/S)NC)NC(=O)C(Cc1cccc2ccccc12)Cc1cccc2ccccc12 (stereo partly specified)	–	3.2
5.51	0.041	0.019	CCC(C)CNC(=O)C[C@H](O)C(CC(C)C)NC(=O)C(CCCCNC(=NC#N)SC)NC(=O)C(Cc1cccc2ccccc12)Cc1cccc2ccccc12 (stereo partly specified)	–	–
5.64	0.044	0.048	CCC(C)CNC(=O)C[C@H](O)C(CC(C)C)NC(=O)C(CCCCCCN=C(S)NC)NC(=O)C(Cc1cccc2ccccc12)Cc1cccc2ccccc12 (stereo partly specified)	–	–
5.23	0.026	0.041	CCC(C)CNC(=O)C[C@H](O)C(CC(C)C)NC(=O)C(C/C=C/C/N=C(/S)NC)NC(=O)C(Cc1cccc2ccccc12)Cc1cccc2ccccc12 (stereo partly specified)	–	–
4.38	0.036	0.0062	CCC(C)CNC(=O)C[C@H](O)C(CC(C)C)NC(=O)C(CCCCNC(C)=O)NC(=O)C(Cc1cccc2ccccc12)Cc1cccc2ccccc12 (stereo partly specified)	–	–

Compound	logD ([1]; pH 7.4, logD)	IC50 (Renin [2]) [µM]	IC50 (Renin [3]) [µM]	logD ([1]; pH 7.4)	IC50 (Cathepsin D) [µM]
N=C(NCC#CCC(NC(=O)C(Cc1cccc2ccccc12)Cc1cccc2ccccc12)C(=O)NC(CC1CCCCC1)[C@@H](O)CC(=O)N1CCOC(CCN)C1)N[N+](=O)[O-] (stereo partly specified)	–	0.012	–	4.73	–
CC(C)CC(NC(=O)C(CCCC/N=C(/N)N[N+](=O)[O-])NC(=O)C(Cc1cccc2ccccc12)Cc1cccc2ccccc12)[C@@H](O)CC(=O)N1CCOC(CCN)C1 (stereo partly specified)	–	0.04	0.045	4.09	–
CC(C)CC(NC(=O)C[C@H](O)C(CC(C)C)NC(=O)C(CCCCNC(=N)N[N+](=O)[O-])NC(=O)C(Cc1cccc2ccccc12)Cc1cccc2ccccc12)C(=O)NCc1ccccc1 (stereo partly specified)	–	0.049	0.015	5.51	–
CC(C)CC(NC(=O)C(CCCC/N=C(/N)N[N+](=O)[O-])NC(=O)C(CC(=O)N1CCOCC1)Cc1cccc2ccccc12)[C@@H](O)CC(=O)N1CCOC(CCN)C1 (stereo partly specified)	–	0.395	–	1.95	–
CCC(C)CNC(=O)C[C@H](O)C(CC(C)C)NC(=O)C(CCCCC/N=C(\N)N[N+](=O)[O-])NC(=O)C(Cc1cccc2ccccc12)Cc1cccc2ccccc12 (stereo partly specified)	–	0.02	0.026	5.1	1.47

Source: ChEMBL document CHEMBL1125654, “New inhibitors of human renin that contain novel replacements at the P2 site” (J Med Chem, 1991)
